pIC50: −log10 of the molar value. The source made the active and inactive calls. The rule behind the calls is not given here.
Columns and labels:
Endoplasmin = Endoplasmin (Canis lupus familiaris, UniProt P41148); test: Displacement of Cy3B-GM from recombinant Grp94 (unknown origin) after 24 hrs by fluorescence polarization assay
[1] = target: Heat shock protein HSP 90-alpha (Homo sapiens, UniProt P07900); test: Displacement of Cy3B-GM from recombinant Hsp90alpha (unknown origin) after 24 hrs by fluorescence polarization assay
[2] = target: Heat shock protein HSP 90-beta (Homo sapiens, UniProt P08238)
Sequence of Heat shock protein HSP 90-beta (P08238 whole entry): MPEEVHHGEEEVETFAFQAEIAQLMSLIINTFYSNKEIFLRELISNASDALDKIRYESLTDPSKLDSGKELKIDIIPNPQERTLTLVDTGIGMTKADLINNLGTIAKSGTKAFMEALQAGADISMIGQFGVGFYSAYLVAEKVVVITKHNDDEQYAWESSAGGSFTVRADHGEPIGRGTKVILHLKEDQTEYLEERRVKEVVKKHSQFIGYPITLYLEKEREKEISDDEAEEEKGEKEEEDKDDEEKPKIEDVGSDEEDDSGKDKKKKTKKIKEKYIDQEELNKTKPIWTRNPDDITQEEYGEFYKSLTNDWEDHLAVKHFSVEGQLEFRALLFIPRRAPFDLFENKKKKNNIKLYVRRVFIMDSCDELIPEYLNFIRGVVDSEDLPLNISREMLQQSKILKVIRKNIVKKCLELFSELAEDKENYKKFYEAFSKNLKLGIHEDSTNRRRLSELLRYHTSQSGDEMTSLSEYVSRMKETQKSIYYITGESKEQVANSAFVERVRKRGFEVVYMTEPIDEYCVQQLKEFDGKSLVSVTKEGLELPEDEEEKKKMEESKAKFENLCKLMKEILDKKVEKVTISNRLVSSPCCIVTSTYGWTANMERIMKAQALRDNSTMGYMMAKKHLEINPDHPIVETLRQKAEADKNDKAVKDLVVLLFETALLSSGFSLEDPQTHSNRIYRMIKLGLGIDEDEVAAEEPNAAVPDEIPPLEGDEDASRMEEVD

[3] = target: MAP kinase-interacting serine/threonine-protein kinase 2 (Homo sapiens) (UniProt Q9HBH9); test: Inhibition of human MKNK2 at 10 uM after 1 hr by qPCR analysis relative to control
Sequence of MAP kinase-interacting serine/threonine-protein kinase 2 (Homo sapiens) (Q9HBH9 whole entry, looked up): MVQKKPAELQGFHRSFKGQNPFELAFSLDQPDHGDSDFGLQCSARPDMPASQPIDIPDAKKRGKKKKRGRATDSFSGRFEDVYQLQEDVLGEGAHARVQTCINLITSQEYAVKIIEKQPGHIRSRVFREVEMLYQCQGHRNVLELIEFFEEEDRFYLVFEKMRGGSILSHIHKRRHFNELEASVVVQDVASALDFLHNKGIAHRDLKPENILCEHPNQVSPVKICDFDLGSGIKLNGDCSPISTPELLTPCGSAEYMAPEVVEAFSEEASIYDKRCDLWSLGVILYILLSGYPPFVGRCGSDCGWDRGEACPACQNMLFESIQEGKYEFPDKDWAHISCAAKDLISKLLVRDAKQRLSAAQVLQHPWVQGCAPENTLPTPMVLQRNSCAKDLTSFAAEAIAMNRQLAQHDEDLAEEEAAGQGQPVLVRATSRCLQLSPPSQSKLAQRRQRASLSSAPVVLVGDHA
Method in brief: (§1)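 Compound tested at 10 μM in a scanEDGE 97 active-site competition binding panel. Incubation was 1 h at room temperature, then washing and elution with non-biotinylated ligand. Bead-bound kinase was quantified by qPCR; values are % inhibition.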

[4] = target: Rho-associated protein kinase 2 (Homo sapiens) (UniProt O75116); test: Inhibition of human ROCK2 at 10 uM after 1 hr by qPCR analysis relative to control; method in brief: as §1
Sequence of Rho-associated protein kinase 2 (Homo sapiens) (O75116 whole entry, looked up): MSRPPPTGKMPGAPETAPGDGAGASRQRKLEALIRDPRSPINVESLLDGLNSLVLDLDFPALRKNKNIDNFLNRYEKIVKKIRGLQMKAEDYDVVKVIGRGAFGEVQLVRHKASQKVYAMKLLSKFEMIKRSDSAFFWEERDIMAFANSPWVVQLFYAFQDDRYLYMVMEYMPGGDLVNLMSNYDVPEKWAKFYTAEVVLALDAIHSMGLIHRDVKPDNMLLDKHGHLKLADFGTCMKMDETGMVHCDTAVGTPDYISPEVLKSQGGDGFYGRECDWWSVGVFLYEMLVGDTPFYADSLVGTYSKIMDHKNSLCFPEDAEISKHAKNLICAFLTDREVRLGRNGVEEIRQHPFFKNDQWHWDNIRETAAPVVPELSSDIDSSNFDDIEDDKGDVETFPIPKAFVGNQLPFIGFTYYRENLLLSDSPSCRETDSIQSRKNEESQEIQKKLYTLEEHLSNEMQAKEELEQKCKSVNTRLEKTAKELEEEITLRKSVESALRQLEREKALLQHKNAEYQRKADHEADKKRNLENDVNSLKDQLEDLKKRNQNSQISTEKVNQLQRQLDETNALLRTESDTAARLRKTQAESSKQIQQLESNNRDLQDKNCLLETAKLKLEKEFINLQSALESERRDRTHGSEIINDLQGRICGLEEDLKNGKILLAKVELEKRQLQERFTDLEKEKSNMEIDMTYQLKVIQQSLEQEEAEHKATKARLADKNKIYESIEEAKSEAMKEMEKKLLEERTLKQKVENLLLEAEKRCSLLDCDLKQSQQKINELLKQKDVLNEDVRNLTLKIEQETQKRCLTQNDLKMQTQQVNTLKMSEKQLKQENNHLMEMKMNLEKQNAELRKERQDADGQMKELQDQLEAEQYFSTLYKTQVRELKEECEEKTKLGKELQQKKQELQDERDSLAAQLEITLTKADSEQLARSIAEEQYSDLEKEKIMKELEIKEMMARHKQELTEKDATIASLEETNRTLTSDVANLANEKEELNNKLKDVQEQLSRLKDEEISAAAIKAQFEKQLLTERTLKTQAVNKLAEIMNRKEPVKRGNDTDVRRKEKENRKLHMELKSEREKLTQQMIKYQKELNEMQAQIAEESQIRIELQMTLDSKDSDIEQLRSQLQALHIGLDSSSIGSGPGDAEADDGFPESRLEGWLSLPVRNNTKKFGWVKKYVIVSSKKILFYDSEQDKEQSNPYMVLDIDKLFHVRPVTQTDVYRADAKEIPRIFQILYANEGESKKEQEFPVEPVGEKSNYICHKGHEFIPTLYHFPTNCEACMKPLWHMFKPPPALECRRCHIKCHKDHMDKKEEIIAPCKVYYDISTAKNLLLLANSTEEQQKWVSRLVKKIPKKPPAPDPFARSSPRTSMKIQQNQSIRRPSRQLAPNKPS

Homo sapiens = species: Homo sapiens; test: Selectivity ratio of IC50 for recombinant Grp94 (unknown origin) to IC50 for recombinant Hsp90alpha (unknown origin)
[5] = Cytotoxicity against human SKBR3 cells assessed as cell viability at 100 uM after 72 hrs by CellTiter-Glo assay; assay type: cell-based; settings: sk-br-3, 72 h
Method in brief: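 SKBr3 cells were grown in McCoy's 5A with 10% FBS and Pen/Strep at 37 °C. They were exposed 72 h to vehicle or compound in quadruplicate wells. Viability was read by CellTiter-Glo luminescence (ATP content), with mean ± error, n = 4.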

[6] = target: Heat shock protein HSP90 (Homo sapiens) (UniProt P07900+P08238); test: Inhibition of HSP90 in human SKBR3 cells assessed as induction of HSP70 activity at 100 uM after 24 hrs by Western blot analysis; assay type: cell-based; settings: SK-BR-3
Method in brief: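 SKBr3 cells (McCoy's 5A, 10% FBS, 1% Pen/Strep, 37 °C, CO2) treated 24 h with DMSO vehicle or compound. Cells lysed in RIPA with protease inhibitors; protein measured by BCA. Lysate (5−50 μg) run on SDS−PAGE, blotted to nitrocellulose, probed for Hsp70 (1:2500) and β-actin. HRP secondary, ECL detection, densitometry; triplicate experiments.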

[7] = target: T1, Heat shock protein 75 kDa, mitochondrial (Homo sapiens, UniProt Q12931); test: Displacement of PU-FITC3 from recombinant TRAP-1 (unknown origin) after 24 hrs by fluorescence polarization assay
T1 sequence (Q12931 whole entry): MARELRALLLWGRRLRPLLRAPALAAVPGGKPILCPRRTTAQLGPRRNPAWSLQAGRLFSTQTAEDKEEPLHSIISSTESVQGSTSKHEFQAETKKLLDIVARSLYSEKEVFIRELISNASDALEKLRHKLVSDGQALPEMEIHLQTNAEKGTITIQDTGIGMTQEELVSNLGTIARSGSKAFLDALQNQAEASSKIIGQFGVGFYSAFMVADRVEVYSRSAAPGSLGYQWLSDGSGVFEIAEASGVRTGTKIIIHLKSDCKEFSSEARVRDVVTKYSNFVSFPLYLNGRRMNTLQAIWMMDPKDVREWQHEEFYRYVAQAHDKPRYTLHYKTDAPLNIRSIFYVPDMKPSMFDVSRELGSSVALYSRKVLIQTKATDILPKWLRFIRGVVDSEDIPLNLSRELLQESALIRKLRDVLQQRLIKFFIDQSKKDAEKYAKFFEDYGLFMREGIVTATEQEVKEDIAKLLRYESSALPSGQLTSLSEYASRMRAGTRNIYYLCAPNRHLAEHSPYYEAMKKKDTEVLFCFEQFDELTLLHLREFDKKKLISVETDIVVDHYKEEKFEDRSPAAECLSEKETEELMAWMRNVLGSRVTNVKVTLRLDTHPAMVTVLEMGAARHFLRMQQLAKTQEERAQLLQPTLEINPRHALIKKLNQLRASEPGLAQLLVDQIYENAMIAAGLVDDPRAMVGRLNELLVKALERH

Sequence of Endoplasmin (P41148 whole entry): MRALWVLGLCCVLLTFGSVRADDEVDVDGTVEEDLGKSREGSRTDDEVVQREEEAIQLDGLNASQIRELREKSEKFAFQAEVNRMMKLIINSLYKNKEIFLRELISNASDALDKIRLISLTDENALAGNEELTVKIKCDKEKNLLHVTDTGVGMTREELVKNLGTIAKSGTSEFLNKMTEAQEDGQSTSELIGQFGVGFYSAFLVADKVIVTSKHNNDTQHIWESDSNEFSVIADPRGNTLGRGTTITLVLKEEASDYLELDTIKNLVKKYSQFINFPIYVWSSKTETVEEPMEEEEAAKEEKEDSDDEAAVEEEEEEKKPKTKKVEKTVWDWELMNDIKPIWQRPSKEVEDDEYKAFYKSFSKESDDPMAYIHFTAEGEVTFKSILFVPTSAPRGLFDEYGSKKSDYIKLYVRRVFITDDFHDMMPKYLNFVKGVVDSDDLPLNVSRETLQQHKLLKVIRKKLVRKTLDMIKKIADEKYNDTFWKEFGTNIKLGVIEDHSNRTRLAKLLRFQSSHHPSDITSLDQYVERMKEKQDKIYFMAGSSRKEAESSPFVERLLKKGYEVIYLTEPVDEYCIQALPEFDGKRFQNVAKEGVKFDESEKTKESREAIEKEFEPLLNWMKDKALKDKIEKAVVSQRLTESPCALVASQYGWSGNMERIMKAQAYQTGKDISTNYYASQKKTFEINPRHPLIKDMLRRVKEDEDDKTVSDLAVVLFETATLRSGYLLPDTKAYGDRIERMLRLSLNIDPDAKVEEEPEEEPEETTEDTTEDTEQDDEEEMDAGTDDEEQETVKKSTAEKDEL

| SMILES | pIC50 (Endoplasmin) | pIC50 [1] | other results |
| --- | --- | --- | --- |
| C#CCCCn1c(Sc2ccc(OC)cc2OC)nc2c(N)ncnc21 | 4.46 | < 4.30 | pIC50 [2]: < 4.30 |
| Nc1ncnc2c1nc(Sc1cc(Cl)cc(Cl)c1)n2CCCCC(F)(F)F | 5.56 | – | – |
| C#CCCCn1c(Sc2ccccc2OC)nc2c(N)ncnc21 | 5.21 | < 4.00 | pIC50 [2]: < 4.00 |
| C#CCCCn1c([S+]([O-])c2ccc(Cl)cc2Cl)nc2c(N)ncnc21 (stereo not drawn) | 5.27 | 4.60 | – |
| COC(=O)c1c(O)cc(O)c(Cl)c1CCc1nccn1Cc1ccccc1 | – | – | Activity [5]: Toxic; inhibition [6]: Active |
| CC(C)NCCCn1c(Sc2cc(Cl)cc(Cl)c2)nc2c(N)nccc21 | 5.97 | – | pIC50 [7]: 5.14 |
| C#CCCCn1c(Sc2c(C)cc(C)cc2C)nc2c(N)ncnc21 | 5.68 | < 3.30 | pIC50 [2]: < 3.30 |
| C#CCC(CC)n1c(Sc2cc(Cl)cc(Cl)c2)nc2c(N)ncnc21 (stereo not drawn) | < 5.30 | < 4.00 | – |
| Cc1ccc(Sc2nc3c(N)ncn(CCCNC(C)C)c-3n2)c(C)c1 | < 4.60 | – | – |
| C#CCC(CC)n1c(Sc2ccc(Cl)cc2Cl)nc2c(N)ncnc21 (stereo not drawn) | 6.04 | < 4.30 | pIC50 [7]: < 4.30 |
| C#CCCCn1c(Sc2cc(Cl)nc(Cl)c2)nc2c(N)ncnc21 | 5.72 | 5.08 | pIC50 [7]: 5.02 |
| CCCCn1c(Sc2cc(Cl)cc(Cl)c2)nc2c(N)ncnc21 | – | < 4.30 | – |
| Nc1ncnc2c1nc(Sc1cc(Cl)cc(Cl)c1)n2Cc1ccccc1 | < 5.30 | < 4.30 | – |
| CC(C)NCCCn1c(Sc2ccc(Cl)cc2Cl)nc2c(N)nccc21 | 5.46 | < 4.30 | pIC50 [7]: 4.85 |
| C#CCCCn1c(S(=O)(=O)c2ccc(Cl)cc2Cl)nc2c(N)ncnc21 | 5.33 | – | – |
| C#CCCCn1c(Sc2ccc(Cl)c(Cl)c2)nc2c(N)ncnc21 | 6.16 | 5.71 | – |
| Nc1ncnc2c1nc(Sc1cc(Cl)cc(Cl)c1)n2CCCCCC(F)(F)F | 5.78 | < 4.30 | – |
| C#CCCCn1c(Sc2ccccc2OC(F)(F)F)nc2c(N)ncnc21 | 5.85 | – | – |
| C#CCC(C)n1c(Sc2cc(Cl)cc(Cl)c2)nc2c(N)ncnc21 (stereo not drawn) | 5.24 | < 4.30 | – |
| CC#CCn1c(Sc2cc(Cl)cc(Cl)c2)nc2c(N)ncnc21 | 5.29 | – | – |
| C#CCCCn1c(Sc2ccccc2CO)nc2c(N)ncnc21 | 4.53 | – | – |
| C#CCCCn1c(Sc2ccc(Cl)cc2)nc2c(N)ncnc21 | 5.82 | – | – |
| C#CCC(C)n1c(Sc2ccc(Cl)cc2Cl)nc2c(N)ncnc21 (stereo not drawn) | 5.30 | < 4.30 | – |
| Nc1ncnc2c1nc(Sc1cc(Cl)cc(Cl)c1)n2CCc1ccccc1 | < 5.60 | < 4.30 | – |
| CCCC(C)n1c(Sc2cc(Cl)cc(Cl)c2)nc2c(N)ncnc21 (stereo not drawn) | 4.84 | < 4.30 | – |
| C#CCCCn1c(Sc2ccc(OC)cc2)nc2c(N)ncnc21 | 5.95 | – | – |
| C#CCCCn1c(Cc2ccc(Cl)cc2Cl)nc2c(N)ncnc21 | 6.15 | < 4.00 | – |
| C#CCCCn1c(Sc2cc(C)cc(C)c2)nc2c(N)ncnc21 | 4.94 | – | – |
| CCCC(C)n1c(Sc2ccc(Cl)cc2Cl)nc2c(N)ncnc21 (stereo not drawn) | 5.61 | < 4.00 | pIC50 [7]: < 4.30 |

The remaining molecules from weak to strong by pIC50 (Endoplasmin), led by results:

| pIC50 (Endoplasmin) | pIC50 [1] | SMILES | other results |
| --- | --- | --- | --- |
| 6.18 | < 4.30 | C#CCCCCn1c(Sc2cc(Cl)cc(Cl)c2)nc2c(N)ncnc21 | – |
| 6.25 | – | Nc1ncnc2c1nc(Sc1cc(Cl)cc(Cl)c1)n2CCC(F)(F)F | – |
| 6.28 | – | C#CCCCn1c(Sc2cc(Cl)ccc2Cl)nc2c(N)ncnc21 | – |
| 6.30 | – | Nc1ncnc2c1nc(Sc1cc(Cl)cc(Cl)c1)n2CCCC(F)(F)F | – |
| 6.30 | < 4.00 | C#CCCCn1c(Sc2cc(C(F)(F)F)ccc2Cl)nc2c(N)ncnc21 | pIC50 [2]: < 4.00 |
| 6.30 | < 4.00 | C#CCCCn1c(Oc2ccc(Cl)cc2Cl)nc2c(N)ncnc21 | – |
| 6.37 | 4.80 | C#CCCCn1c(Sc2ccc(Cl)c(Cl)c2Cl)nc2c(N)ncnc21 | pIC50 [7]: 5.44; pIC50 [2]: 4.40 |
| 6.41 | < 4.30 | C#CCCCn1c(Sc2ccc(Br)cc2Cl)nc2c(N)ncnc21 | – |
| 6.41 | < 4.30 | C#CCCn1c(Sc2ccc(Cl)cc2Cl)nc2c(N)ncnc21 | pIC50 [7]: 5.14 |
| 6.46 | – | C#CCCCn1c(Sc2ccccc2Cl)nc2c(N)ncnc21 | – |
| 6.47 | < 4.00 | C#CCCCn1c(C(=O)c2ccc(Cl)cc2Cl)nc2c(N)ncnc21 | pIC50 [7]: 5.30 |
| 6.54 | < 4.30 | C#CCCCn1c(Sc2cc(Br)cc(Br)c2)nc2c(N)ncnc21 | – |
| 6.54 | < 4.30 | C#CCCn1c(Sc2cc(Cl)cc(Cl)c2)nc2c(N)ncnc21 | – |
| 6.58 | 7.00 | CC(C)NCCCn1c(Sc2cc3c(cc2N(C)C)OCO3)nc2c(N)ncnc21 | – |
| 6.59 | < 3.30 | C#CCCCn1c(Sc2cc(Cl)cc(Cl)c2)nc2c(N)ncnc21 | pIC50 [7]: 4.08; pIC50 [2]: < 3.30 |
| 6.62 | < 4.00 | C#CCCCn1c(Sc2cc(Cl)cc(Br)c2)nc2c(N)ncnc21 | pIC50 [2]: < 4.00 |
| 6.77 | – | C#CCCCn1c(Sc2cc(Cl)c(Cl)cc2Cl)nc2c(N)ncnc21 | – |
| 6.92 | – | C#CCCCn1c(Sc2ccc(Cl)cc2Cl)nc2c(N)ncnc21 | inhibition [3]: 34%; inhibition [4]: 32% |
| 7.00 | 7.55 | CC(C)NCCCn1c(Sc2cc3c(cc2I)OCO3)nc2c(N)nccc21 | Ratio IC50 (Homo sapiens): 4 |

From ChEMBL document CHEMBL3425404, “Structure-activity relationship in a purine-scaffold compound series with selectivity for the endoplasmic reticulum Hsp90 paralog Grp94” (J Med Chem, 2015)
